Laboratory results from ChEMBL document CHEMBL1148085, “Indole alkaloids from Peschiera laeta that enhance vinblastine-mediated cytotoxicity with multidrug-resistant cells” (1994).
Converted amounts (≈) assume the structure as drawn. The source made the active and inactive calls. The rule behind the calls is not given here.

Key:
A-431 = test: Cytotoxicity against human A431 cells by SRB assay; assay type: functional; details: read-out: ED50 (the source's name)
Outline: (§1)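 Compounds in 10% DMSO added to cell suspension; 72 h at 37° in humidified 5% CO2. Cells fixed with cold trichloroacetic acid at 4° for 1 h, sulforhodamine B stained 30 min, dye solubilized in 10 mM Tris base, OD 515 nm. A zero-day control was subtracted. Survival is relative to solvent-treated cultures over various concentrations.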

[1] = Cytotoxicity against human BC1 cells by SRB assay; assay type: functional; details: read-out: ED50 (the source's name); outline: as §1
Col2 = test: Cytotoxicity against human Col2 cells by SRB assay; assay type: functional; details: read-out: ED50 (the source's name); outline: as §1
HT = test: Cytotoxicity against human HT cells by SRB assay; assay type: functional; details: read-out: ED50 (the source's name); outline: as §1
KB = test: Cytotoxicity against human KB cells by SRB assay; assay type: functional; details: read-out: ED50 (the source's name); outline: as §1
[2] = Cytotoxicity against human drug-resistant KBV1 cells by SRB assay in presence of vinblastine; assay type: functional; details: KB-V1, read-out: ED50 (the source's name)
Outline: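 Same SRB protocol (72 h, 37°, 5% CO2, TCA fix, OD 515 nm, zero-day subtraction). KB-V1 cells were exposed to various compound concentrations with vinblastine at 1 μg/ml in the medium. Survival is relative to solvent-treated controls.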

[3] = Cytotoxicity against human drug-resistant KBV1 cells by SRB assay in absence of vinblastine; assay type: functional; details: KB-V1, read-out: ED50 (the source's name); outline: as §1
LNCaP = test: Cytotoxicity against human LNCAP cells by SRB assay; assay type: functional; details: read-out: ED50 (the source's name); outline: as §1
Lu1 = test: Cytotoxicity against human Lu1 cells by SRB assay; assay type: functional; details: read-out: ED50 (the source's name); outline: as §1
SK-MEL-2 = test: Cytotoxicity against human SK-MEL-2 cells by SRB assay; assay type: functional; details: read-out: ED50 (the source's name); outline: as §1
P388 = test: Cytotoxicity against mouse P388 cells after 48 hrs by SRB assay; assay type: functional; details: P388, 48 h, read-out: ED50 (the source's name)
Outline: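 P-388 cells at 10×10^4 cells/ml, exposed to compounds for 48 h at 37° in 5% CO2. Plates were centrifuged and supernatant removed, then cells fixed with 20% trichloroacetic acid at 4° for 1 h. Sulforhodamine B staining and OD read as for the adherent lines. Survival is relative to solvent controls.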

[4] = Cytotoxicity against human U373 cells by SRB assay; assay type: functional, U-373MG ATCC; details: U373 MG, read-out: ED50 (the source's name); outline: as §1
ZR-75-1 = test: Cytotoxicity against human ZR-75-1 cells by SRB assay; assay type: functional; details: read-out: ED50 (the source's name); outline: as §1
KBV1 = test: Inhibition of ATP-dependent [3H]vinblastine binding to p-glycoprotein in multidrug-resistant human KBV1 cells; assay type: cell-based
Outline: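 Plasma membrane vesicles from KB-V1 cells (60 μg protein) as P-glycoprotein source. Incubated with […] [3H]vinblastine and various compound concentrations (from DMSO) for 20 min at room temperature. Terminated by filtration onto BSA-pretreated glass fiber filters.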

SMILES: CC[C@H]1C[C@@H]2CN3CCc4c([nH]c5ccccc45)[C@](C(=O)OC)(C2)[C@H]13 [CORONARIDINE]
- EC50 (A-431): 19.1 µg/mL (≈ 56.4 µM)
- EC50 [1]: 7.5 µg/mL (≈ 22.2 µM)
- EC50 (Col2): > 20 µg/mL
- EC50 (HT): > 20 µg/mL
- EC50 (KB): 13.6 µg/mL (≈ 40.2 µM)
- EC50 [2]: 1.9 µg/mL
- EC50 [3]: 11.2 µg/mL (≈ 33.1 µM)
- EC50 (LNCaP): 10.7 µg/mL (≈ 31.6 µM)
- EC50 (Lu1): 10.9 µg/mL (≈ 32.2 µM)
- EC50 (SK-MEL-2): > 20 µg/mL
- EC50 (P388): 3.8 µg/mL (≈ 11.2 µM)
- EC50 [4]: 12 µg/mL (≈ 35.5 µM)
- EC50 (ZR-75-1): > 20 µg/mL

SMILES: CC[C@]1(O)C[C@@H]2CN(CCc3c([nH]c4ccccc34)[C@@](C(=O)OC)(c3cc4c(cc3OC)N(C)[C@H]3[C@@](O)(C(=O)OC)[C@H](OC(C)=O)[C@]5(CC)C=CCN6CC[C@]43[C@@H]65)C2)C1 [VINBLASTINE]
- EC50 (A-431): 0.05 µg/mL (≈ 0.0617 µM)
- EC50 [1]: 0.06 µg/mL (≈ 0.074 µM)
- EC50 (Col2): 0.01 µg/mL (≈ 0.0123 µM)
- EC50 (HT): 0.02 µg/mL (≈ 0.0247 µM)
- EC50 (KB): 0.002 µg/mL (≈ 0.00247 µM)
- EC50 [2]: 0.5 µg/mL
- EC50 [3]: 2.6 µg/mL (≈ 3.21 µM)
- EC50 (LNCaP): 0.1 µg/mL (≈ 0.123 µM)
- EC50 (Lu1): 0.02 µg/mL (≈ 0.0247 µM)
- EC50 (SK-MEL-2): 0.01 µg/mL (≈ 0.0123 µM)
- EC50 (P388): 0.02 µg/mL (≈ 0.0247 µM)
- EC50 [4]: 1.1 µg/mL (≈ 1.36 µM)
- EC50 (ZR-75-1): 0.3 µg/mL (≈ 0.37 µM)

SMILES: C/C=C1/CC2[C@H](C(=O)OC)C(NC)Cc3c([nH]c4ccccc34)[C@@H](c3cc4c(cc3OC)C3CCN5C[C@H]6C[C@H](CC)[C@H]5[C@@](C(=O)OC)(C6)C3N4)C[C@H]12 (some centres not stated) [VOACAMINE]
- Activity (KBV1): Active
